Results reported in ChEMBL document CHEMBL1125298, “Hypocholesterolemic activity of synthetic and natural tocotrienols” (J Med Chem, 1992).
Values joined by “and” are separate entries in the source; they are usually repeats but may differ in a detail not shown here. Identical values can stand only once.

Assays:
HepG2 [1] = experiment: Compound evaluated for percent inhibition of cholesterol synthesis from [14C]acetate in HepG2 cell; format: functional, Homo sapiens; set-up: concentration or dose not given beside the values
Rattus norvegicus [2] = species: Rattus norvegicus; experiment: Percent inhibition at 250 ug/mL of binary mixtures of compound and alpha-tocotrienol on cholesterol synthesis in rat hepatocytes; format: functional, Hepatocyte
Rattus norvegicus [3] = species: Rattus norvegicus; experiment: Percent inhibition at 250 ug/mL of binary mixtures of compound and gamma-tocotrienol on cholesterol synthesis in rat hepatocytes; format: functional, Hepatocyte
Gallus gallus [4] = species: Gallus gallus; experiment: Compound is evaluated for the effect on lipid metabolism in 6-week-old male chickens at a concentration of 20 ppm in the diet and measured for LDL cholesterol; format: functional
Method in brief: (§1)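 Male chicks were raised 2 weeks on a corn-soybean control diet, then fed 4 weeks on control diet or the same diet with compound added. All birds were fasted 36 h and refed 48 h before sacrifice. Serum cholesterol is given as mg/100 mL.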

Gallus gallus [5] = species: Gallus gallus; experiment: picomoles of mevalonic acid synthesized per minute per mg of microsomal protein; format: functional, organism-based
Rattus norvegicus [6] = species: Rattus norvegicus; experiment: Inhibitory concentration required to inhibit cholesterol synthesis in isolated rat Hepatocytes; no inhibition; format: functional; settings: hepatocyte
Gallus gallus [7] = species: Gallus gallus; experiment: Compound is evaluated for the effect on lipid metabolism in 6-week-old male chickens at a concentration of 20 ppm in the diet and measured for HDL cholesterol; format: functional
Rattus norvegicus [8] = species: Rattus norvegicus; experiment: Compound is evaluated for the inhibition of cholesterol biosynthesis in isolated rat hepatocytes at the concentration 250 (ug/mL); format: functional, Hepatocyte
Gallus gallus [9] = species: Gallus gallus; experiment: Compound is evaluated for the effect on lipid metabolism in 6-week-old male chickens at a concentration of 20 ppm in the diet and measured for total cholesterol; format: functional
Rattus norvegicus [10] = species: Rattus norvegicus; experiment: Percent inhibition at 250 ug/mL of binary mixtures of compound and delta-tocotrienol on cholesterol synthesis in rat hepatocytes; format: functional, Hepatocyte
Rattus norvegicus [11] = species: Rattus norvegicus; experiment: Compound is evaluated for the inhibition of cholesterol biosynthesis in isolated rat hepatocytes at the concentration 500 ug/mL; format: functional, Hepatocyte
Rattus norvegicus [12] = species: Rattus norvegicus; experiment: Percent inhibition of cholesterol biosynthesis in rat hepatocytes at a concentration of 210 (micro g/mL); format: functional, Hepatocyte
Rattus norvegicus [13] = species: Rattus norvegicus; experiment: Compound was evaluated for percent inhibition of cholesterol biosynthesis in primary rat hepatocytes at a concentration of 138 ug/mL (pre-incubated for 45 min); format: functional; settings: Hepatocyte
Rattus norvegicus [14] = species: Rattus norvegicus; experiment: Compound was evaluated for percent inhibition of cholesterol biosynthesis in primary rat hepatocytes at a concentration of 275 ug/mL (pre-incubated for 45 min); format: functional; settings: Hepatocyte
Rattus norvegicus [15] = species: Rattus norvegicus; experiment: Compound was evaluated for percent inhibition of cholesterol biosynthesis in primary rat hepatocytes at a concentration of 2200 ug/mL (pre-incubated for 45 min); format: functional; settings: Hepatocyte
Rattus norvegicus [16] = species: Rattus norvegicus; experiment: Compound was evaluated for percent inhibition of cholesterol biosynthesis in primary rat hepatocytes at a concentration of 550 ug/mL (pre-incubated for 45 min); format: functional; settings: Hepatocyte
Rattus norvegicus [17] = species: Rattus norvegicus; experiment: Compound was evaluated for percent inhibition of cholesterol biosynthesis in primary rat hepatocytes at a concentration of 1100 ug/mL (pre-incubated for 45 min); format: functional; settings: Hepatocyte
Rattus norvegicus [18] = species: Rattus norvegicus; experiment: Inhibitory concentration required to inhibit cholesterol biosynthesis in rat hepatocytes; format: functional, Hepatocyte
Gallus gallus [19] = species: Gallus gallus; experiment: Compound is evaluated for the effect on lipid metabolism in 6-week-old male chickens at a concentration of 20 ppm in the diet and measured for HDL cholesterol (dose 15 p.p.m.); format: functional
Gallus gallus [20] = species: Gallus gallus; experiment: Compound is evaluated for the effect on lipid metabolism in 6-week-old male chickens at a concentration of 20 ppm in the diet and measured for LDL cholesterol (dose 15 p.p.m.); format: functional; method in brief: as §1
Gallus gallus [21] = species: Gallus gallus; experiment: picomoles of mevalonic acid synthesized per minute per mg of microsomal protein (dose 15 p.p.m.); format: functional, organism-based
HepG2 [22] = experiment: Compound evaluated for Percent inhibition of cholesterol synthesis from HMG-CoA Reductase in HepG2 cell; format: functional, Homo sapiens
Gallus gallus [23] = species: Gallus gallus; experiment: Compound is evaluated for the effect on lipid metabolism in 6-week-old male chickens at a concentration of 20 ppm in the diet and measured for total cholesterol (dose 30 p.p.m.); format: functional
Gallus gallus [24] = species: Gallus gallus; experiment: Compound is evaluated for the effect on lipid metabolism in 6-week-old male chickens at a concentration of 20 ppm in the diet and measured for LDL cholesterol dose 45 p.p.m.); format: functional; method in brief: as §1
Gallus gallus [25] = species: Gallus gallus; experiment: Compound is evaluated for the effect on lipid metabolism in 6-week-old male chickens at a concentration of 20 ppm in the diet and measured for LDL cholesterol (dose 30 p.p.m.); format: functional; method in brief: as §1
Gallus gallus [26] = species: Gallus gallus; experiment: Compound is evaluated for the effect on lipid metabolism in 6-week-old male chickens at a concentration of 20 ppm in the diet and measured for total cholesterol (dose 15 p.p.m.); format: functional
Gallus gallus [27] = species: Gallus gallus; experiment: Compound is evaluated for the effect on lipid metabolism in 6-week-old male chickens at a concentration of 20 ppm in the diet and measured for HDL cholesterol dose 45 p.p.m.); format: functional
HepG2 [28] = experiment: Compound evaluated for Percent inhibition of cholesterol synthesis from [14C]acetate in HepG2 cell; format: functional, Homo sapiens
Gallus gallus [29] = species: Gallus gallus; experiment: picomoles of mevalonic acid synthesized per minute per mg of microsomal […] 45 p.p.m.); format: functional, organism-based
Gallus gallus [30] = species: Gallus gallus; experiment: Compound is evaluated for the effect on lipid metabolism in 6-week-old male chickens at a concentration of 20 ppm in the diet and measured for total cholesterol (dose 45 p.p.m.); format: functional
Gallus gallus [31] = species: Gallus gallus; experiment: Compound is evaluated for the effect on lipid metabolism in 6-week-old male chickens at a concentration of 20 ppm in the diet and measured for HDL cholesterol (dose 30 p.p.m.); format: functional
Gallus gallus [32] = species: Gallus gallus; experiment: picomoles of mevalonic acid synthesized per minute per mg of microsomal protein(dose 30 p.p.m.); format: functional, organism-based
HepG2 [33] = experiment: Compound is evaluated for the inhibition of cholesterol synthesis in HepG2 cells for an incubation time of 2 (h); format: functional, cell-based; settings: Homo sapiens
Method in brief: (§2)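 HepG2 cells were grown in RPMI-1640 with 10% FBS. At about 70% confluence they were switched to 7% lipid-depleted serum for 16 h. Compound in DMSO (0.5% v/v final) was added for the stated time. A [2-14C]acetate pulse over the final 60 min measured incorporation into digitonin-precipitable sterols. IC50 came from linear regression of at least four concentrations, each in duplicate.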

HepG2 [34] = experiment: Compound is evaluated for the inhibition of cholesterol synthesis in HepG2 cells for an incubation time of 4 (h); format: functional, cell-based; settings: Homo sapiens; method in brief: as §2
HepG2 [35] = experiment: Compound is evaluated for the inhibition of cholesterol synthesis in HepG2 cells for an incubation time of 6 (h); format: functional, cell-based; settings: Homo sapiens; method in brief: as §2
HepG2 [36] = experiment: Compound is evaluated for relative potency versus gamma-tocotrienol at 4 (h) time point in HepG2 cells; format: functional, Homo sapiens
Rattus norvegicus [37] = species: Rattus norvegicus; experiment: Compound is evaluated for the inhibition of cholesterol biosynthesis in rat hepatocytes at a concentration of 210 (micro g/mL); format: functional, Hepatocyte
HepG2 [38] = experiment: Compound evaluated for percent inhibition of cholesterol synthesis from HMG-CoA Reductase in HepG2 cell; format: functional, Homo sapiens
Rattus norvegicus [39] = species: Rattus norvegicus; experiment: Compound is evaluated for the inhibition of cholesterol biosynthesis in rat hepatocytes at a concentration of 41 (micro g/mL); format: functional, Hepatocyte
HepG2 [40] = experiment: Compound is evaluated for relative potency versus gamma-tocotrienol at 2 (h) time point in HepG2 cells; format: functional, Homo sapiens
HepG2 [41] = experiment: Compound is evaluated for relative potency versus gamma-tocotrienol at 6 (h) time point in HepG2 cells; format: functional, Homo sapiens

CC(C)=CCC/C=C/CCC1(C)CCc2cc(O)c(C)c(C)c2O1 (stereo unspecified)
Inhibition (HepG2 [1]): 38%

COCCOCOc1cc2c(c(C)c1C)OC(C)(CC/C=C/CCC=C(C)C)CC2 (stereo unspecified)
Inhibition (HepG2 [1]): 19%

Cc1c(C)c2c(c(C)c1O)CC[C@@](C)(CCC[C@H](C)CCC[C@H](C)CCCC(C)C)O2 [ALPHA-TOCOPHEROL]
Inhibition (Rattus norvegicus [2]): 3%
Inhibition (Rattus norvegicus [3]): 42%
LDL cholesterol (Gallus gallus [4]): 72 mg 100ml-1
HMGR activity (Gallus gallus [5]): 1300
IC50 (Rattus norvegicus [6]): Not Active
HDL cholesterol (Gallus gallus [7]): 113 mg 100ml-1
Inhibition (Rattus norvegicus [8]): 0%
Total cholesterol (Gallus gallus [9]): 190 mg 100ml-1
Inhibition (Rattus norvegicus [10]): 49%
Inhibition (Rattus norvegicus [11]): 2% and 0%
Inhibition (Rattus norvegicus [12]): 0%

CC(C)=CCC/C(C)=C/CC/C(C)=C/CC[C@]1(C)CCc2cc(O)ccc2O1 (mixture of isomers)
IC50 (Rattus norvegicus [13]): 600 µg/mL
inhibition at 275 µg/mL (Rattus norvegicus [14]): 38%
inhibition at 2200 µg/mL (Rattus norvegicus [15]): 70%
inhibition at 550 µg/mL (Rattus norvegicus [16]): 45%
inhibition at 1100 µg/mL (Rattus norvegicus [17]): 60%
Inhibition (Rattus norvegicus [18]): 31%

CC(C)=CCC/C(C)=C/CC/C(C)=C/CCC1(C)CCc2cc(O)c(C)c(C)c2O1 (racemic)
HDL cholesterol (Gallus gallus [19]): 97 mg 100ml-1
LDL cholesterol (Gallus gallus [20]): 44 mg 100ml-1
HMGR activity (Gallus gallus [21]): 603
Inhibition (HepG2 [22]): 62%
Total cholesterol (Gallus gallus [23]): 138 mg 100ml-1
LDL cholesterol (Gallus gallus [24]): 32 mg 100ml-1
LDL cholesterol (Gallus gallus [25]): 39 mg 100ml-1
Total cholesterol (Gallus gallus [26]): 143 mg 100ml-1
HDL cholesterol (Gallus gallus [27]): 96 mg 100ml-1
Inhibition (HepG2 [28]): 71%
HMGR activity (Gallus gallus [29]): 551
Total cholesterol (Gallus gallus [30]): 132 mg 100ml-1
HDL cholesterol (Gallus gallus [31]): 97 mg 100ml-1
HMGR activity (Gallus gallus [32]): 561
IC50 (HepG2 [33]): 5.9 µM
IC50 (HepG2 [34]): 2.8 µM
IC50 (HepG2 [35]): 3 µM

CC(C)=CCC/C(C)=C/CC/C(C)=C/CCC1(C)CCc2c(C)c(O)c(C)c(C)c2O1 (racemic)
Relative potency (HepG2 [36]): 0.03
Inhibition (Rattus norvegicus [37]): 17%
Inhibition (HepG2 [38]): 19%
Inhibition (Rattus norvegicus [39]): 4%
Inhibition (HepG2 [1]): 21%
IC50 (HepG2 [33]): 380 µM
IC50 (HepG2 [34]): 94 µM
IC50 (HepG2 [35]): 110 µM
Relative potency (HepG2 [40]): 0.016
Relative potency (HepG2 [41]): 0.027
